Assay results as given in ChEMBL document CHEMBL3272322, “8-chloro-(S)- and -(R)-10-((S)-and -(R)-3'-methylethylaminopyrrolidino)- 10,11-dihydrodibenzo(b,f)thiepins. Synthesis and pharmacological studies” (J Med Chem, 1976).
Calls of active or inactive are those of the source.

Key:
Mus musculus [1] = assay: Anticonvulsant activity in albino CD-1 mouse assessed as protection against pentylenetetrazol-induced tonic seizure ratio at 40 mg/kg, ip administered 60 to 90 mins before pentylenetetrazol challenge relative to control; type: functional; conditions: route intraperitoneal
Procedure, shortened: (§1)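 Male CD-1 mice (18-25 g), 8-10 per group, received saline (1 ml/100 g) or compound (40 mg/kg) ip 60-90 min before seizure induction. Seizures were induced by iv infusion of 0.5% pentylenetetrazole solution. The minimal (clonic) and maximal (tonic) seizure thresholds were determined.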

Mus musculus [2] = assay: Antipsychotic activity in ip dosed albino CD-1 mouse assessed as spontaneous motor activity for 15 mins intervals for 2 hrs by conditioned avoidance test; type: functional; conditions: for ED50: CD-1, ip
Mus musculus [3] = assay: Anticonvulsant activity in albino CD-1 mouse assessed as protection against pentylenetetrazol-induced clonic seizure ratio at 40 mg/kg, ip administered 60 to 90 mins before pentylenetetrazol challenge relative to control; type: functional; conditions: route intraperitoneal; procedure, shortened: as §1
Mus musculus [4] = assay: Analgetic activity in albino CD-1 mouse assessed as inhibition of thermally-induced pain at 10 to 20 mg/kg, ip; type: functional, organism-based
Procedure, shortened: (§2)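 Male albino CD-1 mice (18-25 g) were given compound ip in distilled water and tested 60-90 min later on a hot wire analgetic apparatus at 50°. Reaction times were compared with saline-pretreated controls. Each point used 5 treated and 20 control mice and is reported as mean ± SEM in seconds. Statistics were analysis of variance followed by t test or Mann-Whitney U.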

Mus musculus [5] = assay: Toxicity in albino CD-1 mouse assessed as reduction of rectal temperature at 40 mg/kg, ip; type: organism-based; parameters: dose 40 mg/kg, route intraperitoneal; conditions: in vivo
Procedure, shortened: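 Rectal temperature of male CD-1 mice was recorded by tele-thermometer with a small-animal probe at time of peak activity (60-90 min) after 40 mg/kg ip in distilled water.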

Mus musculus [6] = assay: Acute toxicity in ip dosed albino CD-1 mouse assessed as mortality after 2 to 3 hrs; type: organism-based; conditions: in vivo
Mus musculus [7] = assay: Antidepressant activity in albino CD-1 mouse assessed as inhibition of reserpine-induced sedation up to 40 mg/kg, ip; type: functional, organism-based; parameters: dose 40 mg/kg
Procedure, shortened: (§3)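 CD-1 male mice were dosed ip in distilled water 60-90 min before challenge with reserpine (4 mg/kg ip). Hypothermia, sedation and ptosis were assessed. Rectal temperature was taken with a tele-thermometer fitted with a small-animal probe.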

Mus musculus [8] = assay: Neurotoxicity against ip dosed albino CD-1 mouse assessed as time of peak effect by rotarod test; type: toxicity, organism-based; conditions: in vivo
Procedure, shortened: (§4)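 Male CD-1 mice (18-25 g), five per group, were dosed ip in distilled water. The endpoint was failure to stay for 1 min on a horizontal rod rotating at 6 rpm. Time of peak effect was determined on the rod, and TD50 was measured at that time. TD50 is given with 95% confidence limits by Litchfield-Wilcoxon.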

Mus musculus [9] = assay: Antidepressant activity in albino CD-1 mouse assessed as inhibition of reserpine-induced hypothermia up to 40 mg/kg, ip; type: functional, organism-based; parameters: dose 40 mg/kg; procedure, shortened: as §3
Mus musculus [10] = assay: Neuromuscular blocking activity in albino CD-1 mouse up to 20 mg/kg, ip; type: organism-based; parameters: dose 20 mg/kg, route intraperitoneal; conditions: in vivo
Procedure, shortened: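 Male CD-1 mice were dosed ip in distilled water and tested 60-90 min later. Neuromuscular blockade was judged by ability to remain on a wire mesh screen inclined at 60°.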

Ileum [11] = assay: Antispasmodic activity in guinea pig ileum assessed as inhibition of acetylcholine-induced contraction at 10^-8 to 10^-6 M; type: functional, tissue-based; conditions: Cavia porcellus
Procedure, shortened: (§5)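 Isolated guinea pig ileum (both sexes) was suspended in Krebs' solution at 37 ± 0.5°, gassed with 95% O2-5% CO2. Antihistaminic, anticholinergic and nonselective antispasmodic activity were measured.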

Mus musculus [12] = assay: Antiparkinson activity in albino CD-1 mouse assessed as inhibition of oxotremorine-induced diarrhea, and tremors at 5 to 40 mg/kg, ip; type: functional, organism-based
Mus musculus [13] = assay: Antidepressant activity in albino CD-1 mouse assessed as potentiation of L-dopa-induced effect up to 40 mg/kg, ip; type: functional, organism-based; parameters: dose 40 mg/kg
Procedure, shortened: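 Compound was given ip in distilled water to male CD-1 mice. Potentiation of stimulation induced by L-Dopa (100 mg/kg ip) was assessed.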

Mus musculus [14] = assay: Antidepressant activity in albino CD-1 mouse assessed as inhibition of reserpine-induced ptosis up to 40 mg/kg, ip; type: functional, organism-based; parameters: dose 40 mg/kg; procedure, shortened: as §3
Mus musculus [15] = assay: Antiparkinson activity in ip dosed albino CD-1 mouse assessed as inhibition of oxotremorine-induced diarrhea, and tremors; type: functional, organism-based
Ileum [16] = assay: Antispasmodic activity in guinea pig ileum assessed as inhibition of barium chloride-induced spasm at 5 x 10^-7 M; type: functional; conditions: Cavia porcellus; procedure, shortened: as §5
Mus musculus [17] = assay: Analgetic activity in albino CD-1 mouse assessed as inhibition of thermally-induced pain at 10 to 15 mg/kg, ip relative to control; type: functional; conditions: dose mg/kg 10-15; route intraperitoneal; procedure, shortened: as §2
[18] = Neurotoxicity against ip dosed albino CD-1 mouse by rotarod test; type: toxicity, organism-based; conditions: in vivo; procedure, shortened: as §4
Ileum [19] = assay: Antispasmodic activity in guinea pig ileum assessed as inhibition of histamine-induced contraction at 10^-8 to 10^-6 M; type: functional, tissue-based; conditions: Cavia porcellus; procedure, shortened: as §5
Mus musculus [20] = assay: Toxicity in ip dosed albino CD-1 mouse assessed as muscle weakness and flaccidity; type: organism-based, Muscle tissue; conditions: in vivo
Mus musculus [21] = assay: Antiparkinson activity in albino CD-1 mouse assessed as inhibition of oxotremorine-induced hypothermia at 40 mg/kg, ip; type: functional, organism-based; parameters: dose 40 mg/kg
Procedure, shortened: (§6)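 Five male CD-1 mice per group were pretreated ip with saline or compound 60-90 min before oxotremorine 1.0 mg/kg ip. Oxotremorine-induced hypothermia or salivation was then assessed.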

[22] = Acute toxicity in ip dosed albino CD-1 mouse after 24 hrs; type: organism-based; conditions: in vivo
Procedure, shortened: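 Male albino CD-1 mice (18-25 g), groups of eight. Each mouse got a single ip injection of compound dissolved in distilled water. Lethality was scored 24 hr after dosing. LD50 was calculated with 95% confidence limits by the Litchfield and Wilcoxon method.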

Mus musculus [23] = assay: Antiparkinson activity in albino CD-1 mouse assessed as inhibition of oxotremorine-induced salivation at 100 mg/kg, ip; type: functional; procedure, shortened: as §6
Mus musculus [24] = assay: Analgetic activity in albino CD-1 mouse assessed as inhibition of thermally-induced pain at 20 to 40 mg/kg, ip relative to control; type: functional; parameters: scale not given: the % may be the effect or the level left; conditions: dose mg/kg 20-40; route intraperitoneal; procedure, shortened: as §2
Mus musculus [25] = assay: Analgetic activity in albino CD-1 mouse assessed as inhibition of thermally-induced pain at 5 mg/kg, ip; type: functional, organism-based; parameters: dose 5 mg/kg; procedure, shortened: as §2
Mus musculus [26] = assay: Antiparkinson activity in albino CD-1 mouse assessed as inhibition of oxotremorine-induced diarrhea, and tremors at 20 to 40 mg/kg, ip; type: functional; parameters: scale not given: the % may be the effect or the level left; conditions: dose mg/kg 20-40; route intraperitoneal
Mus musculus [27] = assay: Antiparkinson activity in albino CD-1 mouse assessed as inhibition of oxotremorine-induced diarrhea, and tremors at 5 mg/kg, ip; type: functional; parameters: scale not given: the % may be the effect or the level left; conditions: route intraperitoneal

Compound	Ratio (Mus musculus [1])	Activity (Mus musculus [2])	ED50 (Mus musculus [2]) [mg/kg]	Ratio (Mus musculus [3])	Activity (Mus musculus [4])	T (Mus musculus [5]) [°C]	Activity (Mus musculus [6])	Activity (Mus musculus [7])	Time (Mus musculus [8]) [min]	Activity (Mus musculus [9])	Activity (Mus musculus [10])	inhibition (Ileum [11])	Activity (Mus musculus [12])	Activity (Mus musculus [13])	Activity (Mus musculus [14])	Activity (Mus musculus [15])	inhibition at 0.5 µM (Ileum [16]) [%]	fold change (FC) (Mus musculus [17])	TD50 [18] [mg/kg]	inhibition (Ileum [19])	further results
CCN(C)[C@@H]1CCN([C@H]2Cc3ccccc3Sc3ccc(Cl)cc32)C1	0.73	Dose-dependent effect	12	1.24	Active	5.1	Toxic	inactive	60	inactive	Non-toxic	Active	Active	inactive	inactive	Dose-dependent effect	40	1.5	13.6	Active	Activity (Mus musculus [20]): Toxic; Activity (Mus musculus [21]): inactive; LD50 at 24 h [22]: 186 mg/kg; Activity (Mus musculus [23]): inactive; Activity (Mus musculus [24]): 23%
CCN(C)[C@H]1CCN([C@@H]2Cc3ccccc3Sc3ccc(Cl)cc32)C1	1	Dose-dependent effect	12	1.27	Active	5.1	Toxic	inactive	60	inactive	Non-toxic	Active	Active	inactive	inactive	Dose-dependent effect	40	1.5	12.5	Active	Activity (Mus musculus [20]): Toxic; Activity (Mus musculus [21]): inactive; LD50 at 24 h [22]: 177 mg/kg; Activity (Mus musculus [23]; route intraperitoneal): 27%; Activity (Mus musculus [24]): 23%
CCN(C)[C@@H]1CCN([C@@H]2Cc3ccccc3Sc3ccc(Cl)cc32)C1	0.75	Dose-dependent effect	6.4	1.08	Active	5.1	Toxic	inactive	60	inactive	Non-toxic	Active	Active	inactive	inactive	Dose-dependent effect	40	1.5	6.4	Active	Activity (Mus musculus [25]): Active; Activity (Mus musculus [26]): 93%; Activity (Mus musculus [27]): 60%; Activity (Mus musculus [20]): Toxic; Activity (Mus musculus [21]): inactive; LD50 at 24 h [22]: 217 mg/kg; Activity (Mus musculus [23]; route intraperitoneal): 60%; Activity (Mus musculus [24]): 23%
CCN(C)[C@H]1CCN([C@H]2Cc3ccccc3Sc3ccc(Cl)cc32)C1	0.93	Dose-dependent effect	6.8	1.16	Active	5.1	Toxic	inactive	60	inactive	Non-toxic	Active	Active	inactive	inactive	Dose-dependent effect	40	1.5	6.2	Active	Activity (Mus musculus [25]): Active; Activity (Mus musculus [26]): 93%; Activity (Mus musculus [27]): 60%; Activity (Mus musculus [20]): Toxic; Activity (Mus musculus [21]): inactive; LD50 at 24 h [22]: 175 mg/kg; Activity (Mus musculus [23]): inactive; Activity (Mus musculus [24]): 23%
